{"source": "ChEMBL document CHEMBL3872285", "about": "“Discovery of a Potent, Selective, and Orally Available PI3Kδ Inhibitor for the Treatment of Inflammatory Diseases” (ACS Med Chem Lett, 2017)", "key": {"[1]": {"tested_on": "Rattus norvegicus", "assay": "Anti-inflammatory activity in Brown Norway rat assessed as reduction in OVA-induced eosinophil infilteration to bronchoalveolar lavage administered orally bid 1 hr prior to OVA challenge on day 14 and 6 hrs post OVA challenge on day 21 measured 24 hrs post last OVA challenge by microscopic method", "format": "functional"}, "[2]": {"biological_target": "Cytochrome P450 2C9 (Homo sapiens, UniProt P11712)", "sequence (P11712 whole entry)": "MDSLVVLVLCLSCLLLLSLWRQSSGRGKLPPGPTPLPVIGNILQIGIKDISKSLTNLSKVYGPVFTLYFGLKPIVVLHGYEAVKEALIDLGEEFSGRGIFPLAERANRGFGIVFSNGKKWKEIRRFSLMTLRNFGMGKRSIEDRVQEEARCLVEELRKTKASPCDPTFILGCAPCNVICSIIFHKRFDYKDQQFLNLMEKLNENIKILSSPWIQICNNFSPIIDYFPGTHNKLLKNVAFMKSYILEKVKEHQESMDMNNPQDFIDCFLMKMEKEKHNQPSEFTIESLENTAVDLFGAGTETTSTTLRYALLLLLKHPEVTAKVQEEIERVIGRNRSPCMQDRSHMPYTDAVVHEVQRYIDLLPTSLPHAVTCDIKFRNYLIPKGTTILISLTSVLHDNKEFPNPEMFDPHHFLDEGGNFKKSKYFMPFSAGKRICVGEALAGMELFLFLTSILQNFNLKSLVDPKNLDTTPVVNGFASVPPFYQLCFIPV", "assay": "Inhibition of CYP2C9 in human liver microsomes assessed as reduction in diclofenac 4-hydroxylation at 1 to 25 uM by UPLC-MS/MS analysis", "format": "ADME"}, "[3]": {"biological_target": "PI3-kinase p110-alpha/p85-alpha (Homo sapiens, UniProt P42336)", "assay": "Inhibition of full length recombinant human N-terminal His6-tagged PI3K p110alpha/human p85alpha expressed in baculovirus infected Sf21 insect cells using PIP2 as substrate preincubated for 30 mins followed by substrate addition by HTRF assay", "summary_of_the_method": "(§1)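 Recombinant human class I PI3K isoform, HTRF readout. ATP held at the Km of the enzyme. Compound preincubated with enzyme for 30 min. PIP3 product detected by its displacement of biotin-PIP3 from an energy-transfer complex.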"}, "[4]": {"assay": "Clearance in Wistar rat at 1 mg/kg, iv", "conditions": "in vivo"}, "[5]": {"assay": "Oral bioavailability in Wistar rat at 1 mg/kg administered via gavage", "format": "ADME, organism-based", "conditions": "in vivo"}, "[6]": {"assay": "Oral bioavailability in Beagle dog at 1 mg/kg administered via gavage", "format": "ADME, organism-based, Canis lupus familiaris", "conditions": "in vivo"}, "[7]": {"assay": "Protein binding in rat plasma at 1 uM by LC-MS/MS analysis", "format": "ADME, cell-free", "conditions": "read-out: PPB"}, "[8]": {"biological_target": "PI3K p110 beta/p85 alpha (Homo sapiens, UniProt P42338)", "sequence (P27986 whole entry)": "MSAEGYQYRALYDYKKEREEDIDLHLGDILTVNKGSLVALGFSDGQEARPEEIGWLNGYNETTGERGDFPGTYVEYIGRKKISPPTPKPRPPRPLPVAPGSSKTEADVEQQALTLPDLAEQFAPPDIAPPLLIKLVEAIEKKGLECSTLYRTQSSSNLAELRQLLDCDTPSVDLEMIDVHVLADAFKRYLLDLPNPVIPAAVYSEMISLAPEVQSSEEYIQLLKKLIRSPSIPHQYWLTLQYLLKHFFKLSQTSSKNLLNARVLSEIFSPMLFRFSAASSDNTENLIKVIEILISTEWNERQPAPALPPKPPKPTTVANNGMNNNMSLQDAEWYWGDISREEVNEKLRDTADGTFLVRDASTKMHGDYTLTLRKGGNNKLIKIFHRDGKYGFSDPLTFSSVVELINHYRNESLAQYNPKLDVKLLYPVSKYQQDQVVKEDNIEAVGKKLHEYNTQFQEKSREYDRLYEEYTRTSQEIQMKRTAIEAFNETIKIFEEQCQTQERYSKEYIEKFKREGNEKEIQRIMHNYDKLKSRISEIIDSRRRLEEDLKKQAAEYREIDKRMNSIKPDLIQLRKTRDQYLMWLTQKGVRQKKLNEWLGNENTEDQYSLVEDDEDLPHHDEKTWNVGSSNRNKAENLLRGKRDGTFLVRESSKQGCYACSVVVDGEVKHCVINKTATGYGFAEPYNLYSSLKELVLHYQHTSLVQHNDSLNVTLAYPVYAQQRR", "sequence (P42338 whole entry)": "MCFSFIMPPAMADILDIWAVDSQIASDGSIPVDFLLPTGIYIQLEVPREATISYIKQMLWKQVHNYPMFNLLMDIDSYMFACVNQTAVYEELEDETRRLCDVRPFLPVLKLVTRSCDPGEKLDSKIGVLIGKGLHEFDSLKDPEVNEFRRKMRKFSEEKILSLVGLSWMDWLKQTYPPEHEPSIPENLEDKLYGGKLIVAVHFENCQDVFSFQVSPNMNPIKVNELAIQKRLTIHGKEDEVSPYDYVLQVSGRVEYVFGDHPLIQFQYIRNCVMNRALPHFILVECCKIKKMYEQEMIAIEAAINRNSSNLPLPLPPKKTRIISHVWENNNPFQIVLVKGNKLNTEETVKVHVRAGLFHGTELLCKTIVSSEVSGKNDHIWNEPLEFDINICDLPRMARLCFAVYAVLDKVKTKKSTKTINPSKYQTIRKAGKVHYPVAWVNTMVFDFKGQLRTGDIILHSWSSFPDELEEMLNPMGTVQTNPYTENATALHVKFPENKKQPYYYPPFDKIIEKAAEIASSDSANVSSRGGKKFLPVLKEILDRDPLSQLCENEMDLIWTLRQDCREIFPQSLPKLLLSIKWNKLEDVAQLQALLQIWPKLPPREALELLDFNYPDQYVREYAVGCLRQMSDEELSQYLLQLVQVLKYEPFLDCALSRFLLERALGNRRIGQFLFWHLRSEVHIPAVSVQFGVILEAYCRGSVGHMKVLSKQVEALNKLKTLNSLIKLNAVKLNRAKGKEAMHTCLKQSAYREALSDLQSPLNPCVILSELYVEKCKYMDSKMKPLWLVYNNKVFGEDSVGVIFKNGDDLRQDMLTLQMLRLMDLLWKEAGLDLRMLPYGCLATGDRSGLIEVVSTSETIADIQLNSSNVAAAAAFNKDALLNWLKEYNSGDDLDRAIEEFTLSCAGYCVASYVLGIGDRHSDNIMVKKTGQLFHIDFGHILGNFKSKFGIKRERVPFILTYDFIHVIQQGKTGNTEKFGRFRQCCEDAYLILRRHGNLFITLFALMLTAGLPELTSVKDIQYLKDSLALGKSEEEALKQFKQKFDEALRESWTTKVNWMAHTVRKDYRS", "assay": "Inhibition of full length recombinant human N-terminal […]-tagged PI3K p110beta/full length human p85alpha expressed in baculovirus infected Sf21 insect cells using PIP2 as substrate preincubated for 30 mins followed by substrate addition by HTRF assay", "summary_of_the_method": "as §1"}, "[9]": {"assay": "Protein binding in mouse plasma at 1uM by LC-MS/MS analysis", "format": "ADME, cell-free", "conditions": "read-out: PPB"}, "[10]": {"biological_target": "PI3-kinase p110-delta/p85-alpha (Homo sapiens, UniProt O00329)", "sequence (P27986 whole entry)": "as the sequence (P27986 whole entry) above", "sequence (O00329 whole entry)": "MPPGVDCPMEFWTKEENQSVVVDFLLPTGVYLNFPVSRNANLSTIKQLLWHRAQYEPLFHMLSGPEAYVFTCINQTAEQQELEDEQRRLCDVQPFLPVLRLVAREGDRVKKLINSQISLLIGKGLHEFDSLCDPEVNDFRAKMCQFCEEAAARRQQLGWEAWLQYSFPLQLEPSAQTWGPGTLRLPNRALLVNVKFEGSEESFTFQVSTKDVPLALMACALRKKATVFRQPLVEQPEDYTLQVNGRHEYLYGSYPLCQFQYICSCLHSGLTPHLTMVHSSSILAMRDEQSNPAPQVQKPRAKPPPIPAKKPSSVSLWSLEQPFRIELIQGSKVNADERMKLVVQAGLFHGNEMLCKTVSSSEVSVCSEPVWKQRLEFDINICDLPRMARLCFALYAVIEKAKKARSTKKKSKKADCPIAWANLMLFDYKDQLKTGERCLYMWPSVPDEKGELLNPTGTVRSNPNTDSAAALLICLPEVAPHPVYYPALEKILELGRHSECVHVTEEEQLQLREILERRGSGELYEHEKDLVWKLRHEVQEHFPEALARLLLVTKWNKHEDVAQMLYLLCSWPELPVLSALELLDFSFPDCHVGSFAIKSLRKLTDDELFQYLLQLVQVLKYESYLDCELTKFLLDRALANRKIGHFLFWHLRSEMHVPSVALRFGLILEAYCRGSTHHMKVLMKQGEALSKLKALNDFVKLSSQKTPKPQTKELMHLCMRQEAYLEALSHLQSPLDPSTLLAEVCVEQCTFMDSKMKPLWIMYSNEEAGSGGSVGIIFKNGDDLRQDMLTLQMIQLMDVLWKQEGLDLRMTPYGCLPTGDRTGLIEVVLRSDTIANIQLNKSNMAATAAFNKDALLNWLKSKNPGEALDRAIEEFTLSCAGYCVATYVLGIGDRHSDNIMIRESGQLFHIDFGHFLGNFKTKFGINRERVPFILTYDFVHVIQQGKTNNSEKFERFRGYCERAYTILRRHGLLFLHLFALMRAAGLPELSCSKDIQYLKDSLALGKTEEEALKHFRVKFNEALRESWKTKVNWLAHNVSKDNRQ", "assay": "Inhibition of full length recombinant human N-terminal His6-tagged PI3K p110delta/human p85alpha expressed in baculovirus infected sf21 cells using PIP2 as substrate preincubated for 30 mins followed by substrate addition by HTRF assay"}, "[11]": {"assay": "Drug metabolism in rat liver microsomes assessed as disappearance of parent compound at 5 uM after 30 mins in presence of NADPH by UPLC-MS/MS analysis"}, "[12]": {"biological_target": "T1, Cytochrome P450 1A2 (Homo sapiens, UniProt P05177)", "T1 sequence (P05177 whole entry)": "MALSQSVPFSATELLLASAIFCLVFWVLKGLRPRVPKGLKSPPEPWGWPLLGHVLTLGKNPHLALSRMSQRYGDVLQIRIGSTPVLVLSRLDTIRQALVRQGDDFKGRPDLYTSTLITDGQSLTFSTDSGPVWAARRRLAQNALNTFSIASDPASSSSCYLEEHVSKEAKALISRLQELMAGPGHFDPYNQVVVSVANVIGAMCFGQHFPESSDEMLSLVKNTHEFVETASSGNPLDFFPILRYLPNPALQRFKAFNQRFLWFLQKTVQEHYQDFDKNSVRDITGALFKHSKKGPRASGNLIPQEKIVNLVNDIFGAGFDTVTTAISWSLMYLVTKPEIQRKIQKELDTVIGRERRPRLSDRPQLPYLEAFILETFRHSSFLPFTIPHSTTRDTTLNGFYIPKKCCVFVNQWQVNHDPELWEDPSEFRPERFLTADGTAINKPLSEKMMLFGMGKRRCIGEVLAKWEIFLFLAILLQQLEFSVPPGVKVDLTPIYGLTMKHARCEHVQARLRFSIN", "assay": "Inhibition of CYP1A2 in human liver microsomes assessed as reduction in Ethoxyresorufin O-deethylation at 1 to 25 uM by UPLC-MS/MS analysis", "format": "ADME"}, "[13]": {"tested_on": "Rattus norvegicus", "assay": "In vivo inhibition of PI3Kdelta in Wistar rat assessed as reduction in ConA-induced increase in plasma IL2 production administered through oral gavage 1 hr prior to ConA measured 90 mins post ConA challenge by ELISA", "format": "functional", "conditions": "read-out: ID50 (the source's name)"}, "[14]": {"assay": "AUC in Beagle dog at 1 mg/kg, iv through bolus administration", "format": "ADME, organism-based, Canis lupus familiaris", "conditions": "in vivo"}, "[15]": {"assay": "Stability in human plasma at 5 uM up to 24 hrs by UPLC-MS/MS analysis", "format": "ADME, cell-free", "conditions": "read-out: Stability", "summary_of_the_method": "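Compound incubated at 2 µg/ml in plasma (sodium heparin anticoagulant) at 37 °C for 24 h; percent remaining reported.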"}, "[16]": {"assay": "Protein binding in dog plasma at 1 uM by LC-MS/MS analysis", "format": "ADME, cell-free, Canis lupus familiaris", "conditions": "read-out: PPB"}, "[17]": {"assay": "AUC in Wistar rat at 1 mg/kg, iv", "format": "ADME, organism-based", "conditions": "in vivo", "summary_of_the_method": "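Wistar rats received a single 1 mg/kg intravenous dose. Plasma samples were collected and AUC was calculated from them, along with half-life, clearance and steady-state volume of distribution. Values are means of two animals (n=2).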"}, "[18]": {"assay": "Protein binding in human plasma at 1 uM by LC-MS/MS analysis", "format": "ADME, cell-free", "conditions": "read-out: PPB", "summary_of_the_method": "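Binding measured by equilibrium dialysis at 37 °C, compound at 1 µM in human plasma; percent bound reported as mean.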"}, "[19]": {"assay": "Apparent volume of distribution in Beagle dog at 1 mg/kg, iv through bolus administration", "format": "ADME, organism-based, Canis lupus familiaris", "conditions": "in vivo, read-out: Vz"}, "[20]": {"biological_target": "Cytochrome P450 3A4 (Homo sapiens, UniProt P08684)", "sequence (P08684 whole entry)": "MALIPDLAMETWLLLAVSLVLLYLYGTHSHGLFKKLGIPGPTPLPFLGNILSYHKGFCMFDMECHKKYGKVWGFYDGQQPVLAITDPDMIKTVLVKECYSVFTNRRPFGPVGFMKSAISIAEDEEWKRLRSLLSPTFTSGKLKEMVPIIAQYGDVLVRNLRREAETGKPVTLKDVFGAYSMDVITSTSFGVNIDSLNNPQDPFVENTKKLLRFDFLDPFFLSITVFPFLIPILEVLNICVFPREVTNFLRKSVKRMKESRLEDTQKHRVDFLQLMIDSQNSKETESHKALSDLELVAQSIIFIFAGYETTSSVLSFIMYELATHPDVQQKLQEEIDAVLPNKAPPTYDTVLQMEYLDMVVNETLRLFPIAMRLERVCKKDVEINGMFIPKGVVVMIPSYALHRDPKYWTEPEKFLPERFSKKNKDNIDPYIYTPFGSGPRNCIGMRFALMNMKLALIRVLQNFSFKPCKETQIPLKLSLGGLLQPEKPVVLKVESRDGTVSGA", "assay": "Inhibition of CYP3A4 in human liver microsomes assessed as reduction in testosterone 6beta-hydroxylation at 1 to 25 uM by UPLC-MS/MS analysis", "format": "ADME"}, "[21]": {"assay": "Apparent volume of distribution in Wistar rat at 1 mg/kg, iv", "format": "ADME, organism-based", "conditions": "in vivo, read-out: Vz"}, "[22]": {"assay": "Drug metabolism in human liver microsomes assessed as disappearance of parent compound at 5 uM after 30 mins in presence of NADPH by UPLC-MS/MS analysis"}, "[23]": {"biological_target": "Cytochrome P450 2C19 (Homo sapiens, UniProt P33261)", "sequence (P33261 whole entry)": "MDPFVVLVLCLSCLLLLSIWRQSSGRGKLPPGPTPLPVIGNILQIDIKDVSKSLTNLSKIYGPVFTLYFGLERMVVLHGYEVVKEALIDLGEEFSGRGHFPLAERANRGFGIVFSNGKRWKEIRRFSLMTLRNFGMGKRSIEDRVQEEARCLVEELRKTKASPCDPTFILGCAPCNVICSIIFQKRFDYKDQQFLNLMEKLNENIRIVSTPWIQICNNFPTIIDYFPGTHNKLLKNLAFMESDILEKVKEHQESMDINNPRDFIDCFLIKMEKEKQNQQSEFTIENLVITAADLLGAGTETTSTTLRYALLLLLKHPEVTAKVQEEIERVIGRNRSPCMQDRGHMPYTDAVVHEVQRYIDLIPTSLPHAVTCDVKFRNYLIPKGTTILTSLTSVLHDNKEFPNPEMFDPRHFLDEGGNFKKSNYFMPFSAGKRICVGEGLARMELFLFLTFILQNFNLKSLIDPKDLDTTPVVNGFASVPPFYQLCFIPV", "assay": "Inhibition of CYP2C19 in human liver microsomes assessed as reduction in S-mephenytoin-4-hydroxylation at 1 to 25 uM by UPLC-MS/MS analysis", "format": "ADME"}, "[24]": {"assay": "Clearance in Beagle dog at 1 mg/kg, iv through bolus administration", "conditions": "in vivo"}, "[25]": {"assay": "Half life in Beagle dog at 1 mg/kg, iv through bolus administration", "format": "ADME, organism-based, Canis lupus familiaris", "conditions": "in vivo"}, "[26]": {"biological_target": "Cytochrome P450 2D6 (Homo sapiens, UniProt P10635)", "sequence (P10635 whole entry)": "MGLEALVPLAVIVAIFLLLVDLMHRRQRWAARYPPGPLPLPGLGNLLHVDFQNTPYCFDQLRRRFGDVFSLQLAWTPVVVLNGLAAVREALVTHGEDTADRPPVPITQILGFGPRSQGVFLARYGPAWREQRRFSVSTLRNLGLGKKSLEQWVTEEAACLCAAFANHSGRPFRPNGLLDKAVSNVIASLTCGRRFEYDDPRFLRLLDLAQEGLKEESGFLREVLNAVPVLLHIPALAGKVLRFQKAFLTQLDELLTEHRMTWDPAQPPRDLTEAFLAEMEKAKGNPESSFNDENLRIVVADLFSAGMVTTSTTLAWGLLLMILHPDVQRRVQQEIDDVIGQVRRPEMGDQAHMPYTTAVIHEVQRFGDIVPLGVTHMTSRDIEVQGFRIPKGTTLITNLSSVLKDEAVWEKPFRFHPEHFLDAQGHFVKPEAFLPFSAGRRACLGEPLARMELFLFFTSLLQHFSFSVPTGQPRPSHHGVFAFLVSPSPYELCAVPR", "assay": "Inhibition of CYP2D6 in human liver microsomes assessed as reduction in dextromethorphan O-demethylation at 1 to 25 uM by UPLC-MS/MS analysis", "format": "ADME"}, "[27]": {"assay": "Half life in Wistar rat at 1 mg/kg, iv", "format": "ADME, organism-based", "conditions": "in vivo"}, "[28]": {"assay": "Apparent permeability of compound at 20 uM after 5 hrs by PAMPA", "format": "ADME"}}}
{"smiles": "C[C@H](Nc1ncnc(N)c1C#N)c1nn2ccc(C#N)c2c(=O)n1-c1ccccc1", "values": [{"measurement": "Activity", "setting": "[1]", "value": "Dose-dependent effect"}, {"measurement": "ED50", "setting": "[1]; po, read-out: ID50 (the source's name)", "value": 0.16, "unit": "mg/kg"}, {"measurement": "IC50", "setting": "[2]", "value": "> 25", "unit": "µM"}, {"measurement": "IC50", "setting": "[3]", "value": 8.2, "unit": "µM"}, {"measurement": "clearance", "setting": "[4]", "value": 9.6, "unit": "mL/min/kg"}, {"measurement": "bioavailability", "setting": "[5]", "value": 101, "unit": "%"}, {"measurement": "bioavailability", "setting": "[6]", "value": 98, "unit": "%"}, {"measurement": "fraction unbound at 1 µM", "setting": "[7]", "value": "0.35 to 0.4"}, {"measurement": "IC50", "setting": "[8]", "value": 0.094, "unit": "µM"}, {"measurement": "fraction unbound at 1 µM", "setting": "[9]", "value": "0.35 to 0.4"}, {"measurement": "IC50", "setting": "[10]", "value": 0.0026, "unit": "µM"}, {"measurement": "metabolised at 0.5 h, 5 µM", "setting": "[11]", "value": 20, "unit": "%"}, {"measurement": "IC50", "setting": "[12]", "value": "> 25", "unit": "µM"}, {"measurement": "ED50", "setting": "[13]", "value": 0.13, "unit": "mg/kg"}, {"measurement": "AUC", "setting": "[14]", "value": 9440, "unit": "ng·h/mL"}, {"measurement": "remaining at 24 h, 5 µM", "setting": "[15]", "value": 100, "unit": "%"}, {"measurement": "fraction unbound at 1 µM", "setting": "[16]", "value": "0.35 to 0.4"}, {"measurement": "AUC", "setting": "[17]", "value": 1730, "unit": "ng·h/mL"}, {"measurement": "fraction unbound at 1 µM", "setting": "[18]", "value": "0.046 to 0.05"}, {"measurement": "Vd", "setting": "[19]", "value": 1.2, "unit": "L/kg"}, {"measurement": "IC50", "setting": "[20]", "value": "> 25", "unit": "µM"}, {"measurement": "Vd", "setting": "[21]", "value": 2.6, "unit": "L/kg"}, {"measurement": "metabolised at 0.5 h, 5 µM", "setting": "[22]", "value": 16, "unit": "%"}, {"measurement": "IC50", "setting": "[23]", "value": "> 25", "unit": "µM"}, {"measurement": "clearance", "setting": "[24]", "value": 1.4, "unit": "mL/min/kg"}, {"measurement": "half-life", "setting": "[25]", "value": 10.2, "unit": "h"}, {"measurement": "IC50", "setting": "[26]", "value": "> 25", "unit": "µM"}, {"measurement": "half-life", "setting": "[27]", "value": 3.1, "unit": "h"}, {"measurement": "Papp at 5 h, 20 µM", "setting": "[28]", "value": 2.8, "unit": "×10⁻⁶ cm/s"}]}
